# From publication PMC9420810 (Nature microbiology, 2022)
# pKd: −log10 of the molar value.
# Columns and labels:
# [1] = read-out: KD of haem binding; cited from earlier work
# Cytochrome c = assay: UV-Vis test of haem sequestration from Cytochrome c; assay type: binding; settings: excess NCR247 added to Cytochrome c, UV-Vis spectrum
# [2] = test system: Porphyromonas gingivalis 2561; assay: Cell viability assay, P. gingivalis; assay type: cell-based
# S. meliloti [3] = assay: Growth curve in minimal medium; assay type: cell-based, Sinorhizobium meliloti; settings: 2 μM NCR247, OD 600 nm, 30° C
# Method in brief: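 Strain RM1021 or its mutants are first grown in LBMC (LB with 2.5 mM CaCl₂ and 2.5 mM MgSO₄, 200 μg/ml streptomycin, 30°C). Overnight cultures are washed and subcultured 1:100 into minimal medium, either iron-free or with the stated iron, Mn or Zn supplement. Cultures shake continuously at 150 rpm and 30°C in a plate reader, with OD600 read every 60 min.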
# [4] = UV-Vis spectroscopy of haem binding to synthesized peptide; settings: haem reduced by excess sodium dithionite, anaerobic chamber
# Method in brief: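 Hemin is dissolved in 0.1 M NaOH and used within 30 min. Its stock concentration is set by pyridine hemochrome absorbance at 557 nm (ε 34.7 mM⁻¹ cm⁻¹). Peptide and haem are mixed in water (pH 7.4) in 96-well plates. After shaking at 100 rpm for 15 s, spectra are recorded from 300 to 700 nm in 5 nm steps on a plate reader.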
# Aβ (1-42)-haem complex = assay: Peroxidase assay; assay type: biochemical, human; settings: equimolar addition of NCR247, TMB substrate, 370 nm and 652 nm
# Method in brief: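 Haem complex, with or without equimolar peptide, is added to TMB substrate solution (TMB:peroxide 1:1) in 96-well plates. Reaction progress is followed in a plate reader by absorbance at 370 and 652 nm. Values are the mean of three independent replicates ± s.d.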
# S. meliloti [5] = assay: Radioactive 55Fe uptake assay; assay type: cell-based, Sinorhizobium meliloti
# Method in brief: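 Cells are grown in LB to OD600 0.2, pelleted and held 1 h in minimal medium with 5 μM FeSO₄. Then 2 μM peptide and 100 μM sodium ascorbate are added for 30 min. At time 0, 1 μM ⁵⁵FeCl₃ with ascorbate is added. Timed 1 ml samples are quenched in ice-cold buffer (0.1 M Tris, 1 mM ascorbate, 100 μM FeSO₄, pH 6.0) and vacuum-filtered on 0.45 μm filters. Filters are scintillation-counted, and counts are normalised to protein.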
# [6] = test system: iron uptake genes (hmuP) and rirA in S. meliloti; assay: qRT-PCR of iron-related genes; assay type: cell-based, Sinorhizobium meliloti
# Method in brief: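 Cells are grown in LB to OD600 0.2, pelleted and resuspended for 1 h in minimal medium with or without FeSO₄, then exposed to peptide for 30 min. Transcript levels are measured by qRT-PCR and expressed as starting quantities normalised to the reference gene SMc00128.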
# [7] = test system: S. meliloti bacteroids isolated from M. truncatula nodules; assay: 55Fe uptake by isolated bacteroids; assay type: cell-based, Sinorhizobium meliloti; settings: bacteroids from nodules of plants inoculated with wild type S. meliloti, NCR247 treated
# S. meliloti [8] = assay: ICP-MS total iron content of cells; assay type: cell-based, Sinorhizobium meliloti; settings: 2 μM NCR247, ICP-MS, normalized to protein
# Method in brief: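 Equal numbers of cells are pelleted for ICP-MS metal analysis. Protein is measured from the same number of cells, and metal content is normalised to protein.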
Substance,pKd [1],sequestration of cytochrome haem (Cytochrome c),growth / viable cell number of Porphyromonas gingivalis [2],growth rate of S. meliloti (S. meliloti [3]),binding of Fe(II) ferrous haem [4],peroxidase activity of Aβ (1-42)-haem complex (Aβ (1-42)-haem complex),"import of 55Fe (S. meliloti [5]; wild type S. meliloti, medium with sufficient iron (5 μM FeSO4), 2 μM NCR247, mean of three biological replicates)","uptake of 55Fe in irr deletion mutant compared to wild type (S. meliloti [5]; Δirr S. meliloti, NCR247 treated)","rirA transcription ([6]; wild type S. meliloti, 2 μM NCR247 for 30 mins)","transcript levels of iron uptake genes ([6]; wild type S. meliloti, iron-replete medium, NCR247 treatment 30 mins)","expression of hmuP in ΔbacA strain ([6]; ΔbacA S. meliloti, 2 μM NCR247 for 30 mins)",uptake of Fe55 by bacteroids compared with untreated [7],total iron content of the cells (S. meliloti [8])
Aβ(1-42): human Aβ(1-42) amyloid peptide [reference compound],6.85,–,–,–,–,–,–,–,–,–,–,–,–
serum albumin,4.40,–,–,–,–,–,–,–,–,–,–,–,–
RNGCIVDPRCPYQQCRRPLYCRRR [NCR247],–,cannot sequester cytochrome haem,can prevent the growth,reduction in growth rate,binds,quenches its peroxidase activity,markedly increased,diminished,reduced,increase in transcript levels of iron uptake genes,very little change in expression of hmuP,increase uptake of Fe^55,elevated total iron content
